Laboratory results: ChEMBL document CHEMBL1158125, “seco-Cycloartane triterpenes from Gardenia aubryi” (J Nat Prod, 2006)
Where a name gives a salt, the structure may show the parent alone.

Experiments:
Type in all cases: functional, cell-based
MCF7 = test: Cytotoxicity against human MCF7 cells after 48 hrs by MTT assay; conditions: MCF7, 48 h
Method in brief: (§1)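 Cells grown in DMEM with penicillin (100 U/mL), streptomycin (100 μg/mL) and 10% FBS at 37 °C, 5% CO2, and seeded at 5000 cells/well. After 24 h, compounds were added diluted in DMSO and left for 48 h. Medium was then replaced with MTT (1 mg/mL final, serum-free phenol-red-free RPMI) for 4 h. Formazan was dissolved in isopropanol and read at 550 nm (reference 690 nm). IC50 reported.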

MDA-MB-231 = test: Cytotoxicity against human MDA-MB-231 cells after 48 hrs by MTT assay; conditions: MDA-MB-231, 48 h; method in brief: as §1
PC-3 = test: Cytotoxicity against human PC-3 cells after 48 hrs by MTT assay; conditions: PC-3, 48 h; method in brief: as §1
HeLa = test: Cytotoxicity against human HeLa cells after 48 hrs by MTT assay; method in brief: as §1

Row | Structure (SMILES) | IC50 (MCF7) [µM] | IC50 (MDA-MB-231) [µM] | IC50 (PC-3) [µM] | IC50 (HeLa) [µM]
1 | C=C1C(=O)O[C@@H]2C[C@@H]3[C@]4(CC[C@]5(C)[C@@H]([C@H](C)CC(=O)C=C(C)C)CC[C@@]35C)C[C@]4(CCC(=O)OC)[C@H]12 [SECAUBRYOLIDE] | 52 | 21 | 35 | 40
2 | C=C(CO)[C@@H]1CC[C@H]2[C@]3(CC[C@]4(C)[C@@H]([C@H](C)CCC=C(C)C)CC[C@@]24C)C[C@]13CCC(=O)O [SECAUBRYENOL] | > 100 | > 100 | > 100 | > 100
3 | COc1cccc2c1C(=O)c1c(O)c3c(c(O)c1C2=O)C[C@@](O)(C(C)=O)C[C@@H]3O[C@H]1C[C@H](N)[C@H](O)[C@H](C)O1 [DAUNORUBICIN HYDROCHLORIDE] | 0.22 | 0.25 | 0.44 | 0.32
4 | C=C(CO)[C@@H]1CC[C@H]2[C@]3(CC[C@]4(C)[C@@H]([C@H](C)CC[C@@H](O)C(C)(C)O)CC[C@@]24C)C[C@]13CCC(=O)O [SECAUBRYTRIOL] | > 100 | > 100 | > 100 | > 100
